One block for each compound: values may come before it. The source made the active and inactive calls. The rule behind the calls is not given here.
Columns and labels:
[1] = tested on: PC-3; assay: Anticancer activity against human PC3 cells assessed as inhibition of cell proliferation measured after 72 hrs by MTT assay; format: functional, cell-based; settings: PC-3, 72 h
Procedure, shortened: (§1)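 Cells (A549, PC-3, HeLa, HUVEC) grown in DMEM with 10% FBS at 37 °C, 5% CO₂. Seeded at 5 × 10⁴ cells/well and allowed 24 h to attach, then exposed 72 h to a concentration series from DMSO stocks. MTT was added for 4 h and formazan dissolved in DMSO, read at 490 nm. Survival taken relative to untreated control. IC50 by Bliss method, three repeats.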

[2] = tested on: HeLa; assay: Anticancer activity against human HeLa cells assessed as inhibition of cell proliferation measured after 72 hrs by MTT assay; format: functional, cell-based; procedure, shortened: as §1
[3] = tested on: A549; assay: Anticancer activity against human A549 cells assessed as inhibition of cell proliferation measured after 72 hrs by MTT assay; format: functional, cell-based; settings: A549, 72 h; procedure, shortened: as §1
[4] = tested on: HUVEC; assay: Cytotoxicity against HUVEC cells assessed as inhibition of cell proliferation measured after 72 hrs by MTT assay; format: cell-based; settings: Homo sapiens; procedure, shortened: as §1
[5] = tested on: HeLa; assay: Inhibition of IDO1 expression in hIFNgamma-stimulated human HeLa cells at 0.5 uM measured after 24 hrs by western blot assay; format: functional
Procedure, shortened: (§2)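 HeLa cells were treated 24 h at 37 °C and lysed in buffer containing PMSF. Protein quantified by BCA, equal amounts separated by SDS-PAGE and transferred to nitrocellulose. Blocked in 5% milk, primary antibodies overnight at 4 °C, peroxidase secondary 2 h at 25 °C. Detection by chemiluminescence, β-actin as loading control.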

[6] = Antitumor immunity against IFN-gamma stimulated human HeLa cells co-cultured with PHA-M-stimulated human PBMC cells assessed as induction of CD3+ T cell proliferation at 0.1 uM preincubated for 2 days measured after co-culturing with PBMC for 6 days by flow cytometry (reference value: 6 to 6.2%); format: functional; settings: time 8 day
[7] = tested on: HeLa; assay: Inhibition of IDO1 expression in hIFNgamma-stimulated human HeLa cells assessed as decrease in kynurenine production at 0.1 uM measured after 48 hrs by reverse-phase HPLC analysis; format: functional
Procedure, shortened: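 HeLa cells were given fresh L-tryptophan-containing medium with hIFN-γ (25 ng/mL) plus compound for 48 h. Collected cells were treated with 20% trichloroacetic acid and centrifuged. Supernatant analysed by reversed-phase HPLC (ODS column, acetonitrile/water, 1.0 mL/min, […]).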

[8] = tested on: HeLa; assay: Induction of apoptosis in human HeLa cells assessed as down regulation of Bcl-2 protein expression at 0.5 uM measured after 24 hrs by western blot analysis; format: functional, cell-based; procedure, shortened: as §2
[9] = tested on: HeLa; assay: Induction of intracellular reactive oxygen species generation in human HeLa cells at 0.5 uM measured after 24 hrs by DCFH-DA staining based flow cytometry (reference value: 6.47%); format: functional
[10] = tested on: HeLa; assay: Antitumor activity against human HeLa cells xenografted in BALB/c mouse assessed as inhibition of tumor volume at 30 mg/kg/day, iv administered for 21 days by caliper analysis; format: functional; settings: 504 h, time 21 day
Procedure, shortened: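 Male BALB/c nude mice, five weeks old, 18-22 g. Inoculated subcutaneously in the right armpit with 1 × 10⁷ HeLa cells/0.1 mL. At 120-150 mm³, randomized to four groups of five. Once-daily tail-vein injection for 21 days in Tween 80/physiological saline; controls received saline. Tumor volume measured every 2 days by caliper, V = AB²/2.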

[11] = tested on: HeLa; assay: Induction of apoptosis in human HeLa cells assessed as cell membrane integrity loss, chromatin condensation and apoptotic body formation by measuring strengthened orange fluorescence intensity at 0.5 uM measured after 24 hrs by AO/EB dual staining based fluorescence microscopy; format: functional
[12] = tested on: HeLa; assay: Induction of apoptosis in human HeLa cells assessed as cell membrane integrity loss, chromatin condensation and apoptotic body formation by measuring reduction in green fluorescence intensity at 0.5 uM measured after 24 hrs by AO/EB dual staining based fluorescence microscopy; format: functional
[13] = Toxicity in BALB/c nude mouse transfected with human HeLa cells assessed as heart damage at 30 mg/kg/day, iv for 21 days by H&E staining based immunohistochemistry; format: organism-based; settings: in vivo, 504 h, time 21 day
Procedure, shortened: (§3)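 HeLa xenografts were grown s.c. in male BALB/c nude mice, which received i.v. tail-vein doses once daily for 21 days in Tween 80/saline vehicle, with saline controls. After 3 weeks the mice were sacrificed. Organs from one mouse per group were fixed in 4% paraformaldehyde, paraffin-embedded and sectioned. Sections were dewaxed, stained with Harris hematoxylin and eosin-phloxine, and examined microscopically for histopathologic changes.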

[14] = tested on: HeLa; assay: Induction of cell cycle arrest in human HeLa cells assessed as accumulation at S phase at 0.5 uM measured after 24 hrs by propidium iodide/RNAse staining based flow cytometry (reference value: 27.8%); format: functional
[15] = Toxicity in BALB/c nude mouse transfected with human HeLa cells assessed as spleen damage at 30 mg/kg/day, iv for 21 days by H&E staining based immunohistochemistry; format: organism-based; settings: in vivo, 504 h, time 21 day; procedure, shortened: as §3
[16] = tested on: HeLa; assay: Induction of apoptosis in human HeLa cells assessed as late apoptotic cells at 0.5 uM measured after 24 hrs by Annexin-V-FITC and PI staining based flow cytometry (reference value: 0.199%); format: functional
Procedure, shortened: (§4)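 HeLa cells were treated 24 h, washed twice in PBS and resuspended in binding buffer. Stained with annexin V-FITC and PI for 30 min in the dark at room temperature, then analysed by flow cytometry.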

[17] = Toxicity in BALB/c nude mouse transfected with human HeLa cells assessed as lung damage at 30 mg/kg/day, iv for 21 days by H&E staining based immunohistochemistry; format: organism-based; settings: in vivo, 504 h, time 21 day; procedure, shortened: as §3
[18] = tested on: HeLa; assay: Induction of apoptosis in human HeLa cells assessed as early apoptotic cells at 0.5 uM measured after 24 hrs by Annexin-V-FITC and PI staining based flow cytometry (reference value: 2.58%); format: functional; procedure, shortened: as §4
[19] = tested on: HeLa; assay: Induction of apoptosis in human HeLa cells assessed as upregulation of Bax protein expression at 0.5 uM measured after 24 hrs by western blot analysis; format: functional, cell-based; procedure, shortened: as §2
[20] = tested on: HeLa; assay: Induction of apoptosis in human HeLa cells assessed as upregulation of PARP protein expression at 0.5 uM measured after 24 hrs by western blot analysis; format: functional, cell-based; procedure, shortened: as §2
[21] = tested on: HeLa; assay: Induction of cell cycle arrest in human HeLa cells assessed as accumulation at G2/M phase at 0.5 uM measured after 24 hrs by propidium iodide/RNAse staining based flow cytometry (reference value: 10.7%); format: functional
[22] = Toxicity in BALB/c nude mouse transfected with human HeLa cells assessed as liver damage at 30 mg/kg/day, iv for 21 days by H&E staining based immunohistochemistry; format: organism-based; settings: in vivo, 504 h, time 21 day; procedure, shortened: as §3
[23] = tested on: HeLa; assay: Induction of apoptosis in human HeLa cells assessed as viable cells at 0.5 uM measured after 24 hrs by Annexin-V-FITC and PI staining based flow cytometry (reference value: 96.3%); format: functional; settings: read-out: Activity; procedure, shortened: as §4
[24] = tested on: HeLa; assay: Induction of apoptosis in human HeLa cells assessed as mitochondrial membrane potential dissipation at 0.5 uM incubated for 24 hrs by JC-1 staining based flow cytometry (reference value: 6.6%); format: functional
[25] = Toxicity in BALB/c nude mouse transfected with human HeLa cells assessed as body weight changes at 30 mg/kg/day, iv for 21 days; format: organism-based; settings: in vivo, 504 h, time 21 day
Procedure, shortened: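 Five-week-old male BALB/c nude mice (18-22 g) were inoculated s.c. in the right armpit with HeLa cells (1 × 10⁷ cells/0.1 mL/mouse). At a tumour volume of 120-150 mm³, mice were randomised, five per group. Dosing was i.v. via the tail vein once daily for 21 days, in Tween 80/physiological saline; controls got an equal volume of saline. Body weight was recorded every 2 days.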

[26] = tested on: HeLa; assay: Induction of cell cycle arrest in human HeLa cells assessed as accumulation at G1 phase at 0.5 uM measured after 24 hrs by propidium iodide/RNAse staining based flow cytometry (reference value: 61.5%); format: functional
[27] = tested on: HeLa; assay: Induction of apoptosis in human HeLa cells assessed as necrotic cells at 0.5 uM measured after 24 hrs by Annexin-V-FITC and PI staining based flow cytometry (reference value: 0.956%); format: functional; procedure, shortened: as §4
[28] = Toxicity in BALB/c nude mouse transfected with human HeLa cells assessed as kidney damage at 30 mg/kg/day, iv for 21 days by H&E staining based immunohistochemistry; format: organism-based; settings: in vivo, 504 h, time 21 day; procedure, shortened: as §3
[29] = tested on: HeLa; assay: Induction of apoptosis in human HeLa cells assessed as mitochondrial membrane potential dissipation by measuring increase in green fluorescence intensity at 0.5 uM incubated for 24 hrs by JC-1 staining based fluorescence microscopic analysis; format: functional, cell-based
[30] = tested on: HeLa; assay: Inhibition of cell migration in human HeLa cells at 0.5 uM measured after 24 hrs by wound healing assay (reference value: 61%); format: functional
Procedure, shortened: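 Confluent HeLa monolayers were scratched with a pipette tip and washed with ice-cold PBS. Incubated 24 h at 37 °C in DMEM/10% FBS containing compound. Wounds were photographed at 0 and 24 h and migration distance measured manually.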

[31] = tested on: HeLa; assay: Induction of apoptosis in human HeLa cells assessed as upregulation of caspase-3 protein expression at 0.5 uM measured after 24 hrs by western blot analysis; format: functional, cell-based; procedure, shortened: as §2

IC50 [1]: 720 nM
IC50 [2]: 430 nM
IC50 [3]: 680 nM
SMILES: COc1ccc(/C=C\c2cc(OC)c(OC)c(OC)c2)cc1OC(=O)[C@H](N)Cc1cn(C)c2ccccc12
inhibition [5]: Active
IC50 [4]: 2530 nM

IC50 [1]: 850 nM
IC50 [2]: 390 nM
IC50 [3]: 950 nM
SMILES: COc1ccc(/C=C\c2cc(OC)c(OC)c(OC)c2)cc1OC(=O)c1cccc(Cn2cc(CCOC(=O)CCC(=O)n3cc(C4CC(=O)NC4=O)c4cc(F)ccc43)nn2)c1 (stereo not given)
IC50 [4]: 4490 nM

IC50 [1]: > 100000 nM
IC50 [2]: > 100000 nM
IC50 [3]: > 100000 nM
SMILES: Cn1cc(C[C@@H](N)C(=O)O)c2ccccc21 [INDOXIMOD]
inhibition [5]: Active
Activity [6]: 17.8%
IC50 [4]: > 100000 nM
inhibition [7]: Active

IC50 [1]: 1390 nM
IC50 [2]: 370 nM
IC50 [3]: 1280 nM
SMILES: COc1ccc(/C=C/C(=O)c2cc(OC)c(OC)c(OC)c2)cc1OC(=O)CCC(=O)n1cc(C2CC(=O)NC2=O)c2cc(F)ccc21 (stereo not given)
IC50 [4]: 4760 nM

IC50 [1]: 1560 nM
IC50 [2]: 490 nM
IC50 [3]: 970 nM
SMILES: COc1ccc(/C=C/C(=O)c2cc(OC)c(OC)c(OC)c2)cc1OC(=O)c1cccc(Cn2cc(CCOC(=O)CCC(=O)n3cc(C4CC(=O)NC4=O)c4cc(F)ccc43)nn2)c1 (stereo not given)
IC50 [4]: 7190 nM

The remaining lines, values behind:

SMILES: COc1ccc(/C=C/C(=O)c2cc(OC)c(OC)c(OC)c2)cc1O
IC50 [1]: 640 nM
IC50 [2]: 350 nM
IC50 [3]: 550 nM
IC50 [4]: 1240 nM

SMILES: COc1ccc(/C=C\c2cc(OC)c(OC)c(OC)c2)cc1OCCCOC(=O)[C@H](N)Cc1cn(C)c2ccccc12
inhibition [5]: Active
IC50 [1]: 580 nM
IC50 [2]: 330 nM
IC50 [3]: 530 nM
IC50 [4]: 3110 nM

SMILES: COc1ccc(/C=C/C(=O)c2cc(OC)c(OC)c(OC)c2)cc1OC(=O)c1cccc(Cn2cc(CCOC(=O)[C@H](N)Cc3cn(C)c4ccccc34)nn2)c1
IC50 [1]: 620 nM
IC50 [2]: 480 nM
IC50 [3]: 710 nM
IC50 [4]: 3730 nM

SMILES: COc1ccc(/C=C\c2cc(OC)c(OC)c(OC)c2)cc1O [COMBRETASTATIN A4]
Activity [8]: Active
Activity [9]: 21.8%
inhibition in vivo at 30 mg/kg/day [10]: 57.6%
Activity [11]: Active
inhibition [5]: inactive
Activity [12]: Active
Activity [13]: Non-Toxic
Activity [14]: 28.77%
IC50 [1]: 400 nM
Activity [15]: Non-Toxic
Activity [16]: 10.3%
Activity [17]: Non-Toxic
Activity [18]: 25%
Activity [19]: Active
Activity [20]: Active
Activity [21]: 66.57%
Activity [22]: Non-Toxic
viability at 0.5 µM [23]: 63.3%
IC50 [2]: 210 nM
Activity [24]: 54.2%
Activity [25]: Non-Toxic
IC50 [3]: 470 nM
Activity [26]: 4.65%
Activity [27]: 1.44%
Activity [28]: Non-Toxic
Activity [29]: Active
inhibition at 0.5 µM [30]: 79%
IC50 [4]: 980 nM
Activity [31]: Active

SMILES: COc1ccc(/C=C\c2cc(OC)c(OC)c(OC)c2)cc1OC(=O)CCC(=O)n1cc(C2CC(=O)NC2=O)c2cc(F)ccc21 (stereo not given)
IC50 [1]: 620 nM
IC50 [2]: 270 nM
IC50 [3]: 450 nM
IC50 [4]: 2270 nM

From ChEMBL document CHEMBL4680166, “Dual-functional conjugates improving cancer immunochemotherapy by inhibiting tubulin polymerization and indoleamine-2,3-dioxygenase” (Eur J Med Chem, 2020)
